Assay results as given in ChEMBL document CHEMBL2169772, “Discovery of (2S)-1-[4-(2-{6-amino-8-[(6-bromo-1,3-benzodioxol-5-yl)sulfanyl]-9H-purin-9-yl}ethyl)piperidin-1-yl]-2-hydroxypropan-1-one (MPC-3100), a purine-based Hsp90 inhibitor” (J Med Chem, 2012).

Assays:
Heat shock protein HSP90 [1] = molecular target: T1, Heat shock protein HSP90 (Homo sapiens, UniProt P07900+P08238); assay: Inhibition of human HSP90 in DU145 cells assessed as degradation of Akt incubated for 24 hrs by Western blot method; type: cell-based
Summary of the method: (§1)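 Cells exposed to a range of concentrations for 24 h. Lysates analyzed by Western blot with Her2-, Hsp70- and Akt-specific antibodies.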

NCI-N87 [2] = assay: Antitumor activity against human NCI-N87 cells xenografted in po dosed nude mouse assessed as tumor growth inhibition administered as qd for 22 days measured twice a week; type: functional, organism-based
Summary of the method: (§2)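 Female nude mice (Crl:NU-Fox1nu) implanted subcutaneously in the right flank with 5 million NCI-N87 cells. At median tumor volume of roughly >100 mm3, randomized to 5 cohorts of 10. Dosed orally once daily for 22 days with vehicle (40% w/w Captisol) or 50, 75, 125 or 200 mg/kg. Tumor size and body weight measured at least twice weekly.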

[3] = Half life in Swiss nude mouse at 2.5 mg/kg, iv by LC-ESI-MS/MS method; type: ADME, organism-based; parameters: dose 2.5 mg/kg, route intravenous; details: in vivo
Summary of the method: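 Intravenous dose in mice, vehicle DMA/PEG300/EtOH/H2O 3/40/12/45. Sampling at 5, 15, 30, 60, 120, 240, 480 and 720 min, three or five animals per time point. Cardiac-puncture EDTA plasma. Acetonitrile protein precipitation with internal standard, then LC-ESI-MS/MS (10–10 000 ng/mL curve). Parameters by noncompartmental fit.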

[4] = Cytotoxicity against human NCI-ADR-RES cells overexpressing P-gp 1 assessed as inhibition of tumor growth incubated for 72 hrs by luminometry; type: functional, cell-based
Summary of the method: (§3)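 Cells seeded at 5000 per well in DMEM with 10% serum and left overnight. Compound added from DMSO dilutions (0.4% DMSO final) for 72 h. After 5 min at room temperature, ATPLite two-step lysis and substrate added, 5 min incubation, then luminescence read. Values are the mean of at least two experiments.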

NCI-N87 [5] = assay: Antitumor activity against human NCI-N87 cells xenografted in nude mouse assessed as tumor growth inhibition at 75 mg/kg, po qd for 22 days measured twice a week; type: functional; details: NCI-N87, 528 h, read-out: TGI; summary of the method: as §2
[6] = Metabolic stability in human liver microsomes assessed as percent of residual drug in presence of NADPH incubated for 40 mins by LC-ESI-MS/MS method; type: ADME, Microsome; details: liver microsomes, read-out: Stability
Summary of the method: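 Test article incubated in duplicate with human liver microsomes (0.5 mg/mL protein) in 100 mM potassium phosphate pH 7.4. Started with 1 mM NADPH. Stopped with acetonitrile at 0, 10, 20 and 40 min. LC-MS/MS peak area at 40 min reported as percent of 0 min. No-NADPH control incubated for 40 min.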

NCI-N87 [7] = assay: Antitumor activity against human NCI-N87 cells xenografted in nude mouse assessed as tumor growth inhibition at 50 mg/kg, po qd for 22 days measured twice a week; type: functional; details: NCI-N87, 528 h, read-out: TGI; summary of the method: as §2
Heat shock protein HSP90 [8] = molecular target: T1, Heat shock protein HSP90; assay: Inhibition of human HSP90 in HCT116 cells expressing Her2 gene assessed as degradation of Her2 after 4 hrs by luciferase reporter gene assay; type: cell-based; details: hct-116
Summary of the method: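 HCT116 cells stably transfected with Her2 kinase domain (aa 641–975) fused to firefly luciferase. Seeded at 10 000 per well in DMEM with 10% serum and left overnight. Compound added from DMSO (0.4% final) for 4 h. Steady-Glo added at room temperature for 5 min, then luminescence read.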

BT-474 = assay: Cytotoxicity against human BT474 cells assessed as inhibition of tumor growth incubated for 72 hrs by luminometry; type: functional, cell-based; details: BT-474, 72 h; summary of the method: as §3
Mus musculus = assay: Inhibition of HSP90 in mouse liver assessed as induction of HSP70 mRNA expression at 100 mg/kg, po after 6 hrs relative to control; type: functional
[9] = AUC in Swiss nude mouse at 10 mg/kg, po by LC-ESI-MS/MS method; type: ADME, organism-based; parameters: dose 10 mg/kg, route oral; details: plasma
Summary of the method: (§4)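 Mice dosed by oral gavage, vehicle DMA/PEG300/EtOH/H2O (3/40/12/45, v/v/v/v). Blood drawn by cardiac puncture into EDTA plasma. Three or five animals per time point. Plasma precipitated with acetonitrile plus internal standard. Quantified by LC-ESI-MS/MS against a 10–10 000 ng/mL standard curve with QC samples. Noncompartmental analysis.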

Heat shock protein HSP90 [10] = molecular target: T1, Heat shock protein HSP90; assay: Inhibition of human HSP90 in HCT116 cells assessed as induction of HSP70 incubated for 24 hrs by Western blot method; type: cell-based; details: HCT-116; summary of the method: as §1
NCI-N87 [11] = assay: Cytotoxicity against human NCI-N87 cells assessed as inhibition of tumor growth incubated for 72 hrs by luminometry; type: functional, cell-based; details: NCI-N87, 72 h; summary of the method: as §3
Heat shock protein HSP90 [12] = molecular target: T1, Heat shock protein HSP90; assay: Inhibition of human HSP90 in HCT116 cells assessed as degradation of Akt incubated for 24 hrs by Western blot method; type: cell-based; summary of the method: as §1
[13] = Lipophilicity, log P of the compound; type: physicochemical; details: octanol/water
NCI-H69 = assay: Cytotoxicity against human NCI-H69 cells assessed as inhibition of tumor growth incubated for 72 hrs by luminometry; type: functional, cell-based; details: NCI-H69, 72 h; summary of the method: as §3
Heat shock protein HSP90 [14] = molecular target: T1, Heat shock protein HSP90; assay: Inhibition of human HSP90 in NCI-N87 cells assessed induction of HSP70 incubated for 24 hrs by Western blot method; type: cell-based; summary of the method: as §1
[15] = Cmax in Swiss nude mouse at 10 mg/kg, po by LC-ESI-MS/MS method; type: ADME, organism-based; parameters: dose 10 mg/kg, route oral; details: in vivo; summary of the method: as §4

inhibition (Heat shock protein HSP90 [1]; DU-145): Dose-dependent effect | IC50 (Heat shock protein HSP90 [1]; du-145): 100 nM | half-life [3]: 1.4 h | remaining at 40 min [6]: 42% | IC50 (Heat shock protein HSP90 [8]): 60 nM | AUC [9]: 3210 ng·h/mL | inhibition (Heat shock protein HSP90 [10]): Dose-dependent effect | inhibition (Heat shock protein HSP90 [12]; HCT-116): Dose-dependent effect | IC50 (Heat shock protein HSP90 [12]; hct-116): 100 nM | logP [13]: 3.32 | inhibition (Heat shock protein HSP90 [14]): Dose-dependent effect | Cmax [15]: 2800 ng/mL
Compound: C[C@H](O)C(=O)N1CCC(CCn2c(Sc3cc4c(cc3Br)OCO4)nc3c(N)ncnc32)CC1
TGI (NCI-N87 [2]): Dose-dependent effect | IC50 [4]: 4300 nM | inhibition in vivo at 75 mg/kg (NCI-N87 [5]): 62% | inhibition in vivo at 50 mg/kg (NCI-N87 [7]): 37% | IC50 (BT-474): 550 nM | fold change (FC) (Mus musculus): 53 | IC50 (NCI-N87 [11]): 200 nM | IC50 (NCI-H69): 150 nM
